What was measured:
[1] = Dissociation constant (pKa); assay type: physicochemical
Outline: (§1)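 pKa values measured in water at 25 °C by a previously published method.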

[2] = target: Muscarinic acetylcholine receptor; test: Inhibition of binding of radioactive N-propylbenzilycholine mustard ([3H]-PrBCM) to rat brain membranes; assay type: cell membranes, Membrane
[3] = target: Muscarinic acetylcholine receptor; test: In vitro antagonistic activity against peripheral Muscarinic acetylcholine receptor in guinea pig ileum as inhibition of acetylcholine induced muscle contraction; assay type: functional, tissue-based
Outline: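 Guinea pigs were killed by a blow to the head and exsanguinated. A 30 mm ileum segment was held isotonically in Tyrode solution at 37 °C in an organ bath. IC50 was obtained by log probit analysis.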

[4] = pKa value is determined; assay type: physicochemical; outline: as §1

pKa [1] | IC50 [2] | IC50 [3] | pKa [4] | Compound
6.6 | 2.4 µM | – | – | CCOc1noc2c1CN(C)CC2.Cl
6.6 | 27 µM | – | – | COc1noc2c1CN(C)CC2.Cl
7.7 | 14 µM | > 50 µM | – | C/C=C/COc1noc2c1CNCC2.Cl
7.7 | > 50 µM | 49 µM | – | CC(C)COc1noc2c1CNCC2.Cl
– | 45 µM | – | 7.5 | COc1noc2c1CNCC2.Cl
7 | 15 µM | – | – | CCN1CCc2onc(OC)c2C1.Cl
7.5 | 32 µM | 48 µM | – | Cl.c1ccc(COc2noc3c2CNCC3)cc1
– | 6 µM | – | 7.6 | CCOc1noc2c1CNCC2.Cl
7.6 | 10 µM | 35 µM | – | CCCOc1noc2c1CNCC2.Cl
7.6 | 15 µM | > 50 µM | – | CCCCOc1noc2c1CNCC2.Cl

More lines, now with the values behind:

Compound | pKa [1] | IC50 [2] | IC50 [3] | pKa [4]
C=CCOc1noc2c1CNCC2.Cl | 7.5 | 9.6 µM | – | –
CC(C)Oc1noc2c1CNCC2.Cl | 7.5 | 3.5 µM | 11 µM | –
C#CCOc1noc2c1CNCC2.Cl | 7.6 | 5.8 µM | – | –
C=C(Br)COc1noc2c1CNCC2.Cl | 7.6 | 13 µM | 22 µM | –
CC#CCOc1noc2c1CNCC2.Cl | 7.6 | 5.2 µM | – | –
COc1noc2c1CN(Cc1ccccc1)CC2.Cl | 6.1 | > 50 µM | > 50 µM | –
COC(=O)C1=CCCN(C)C1 [ARECOLINE] | 7.8 | – | – | –
COC(=O)C1=CCCNC1 [NORARECOLINE] | 8.7 | 30 µM | – | –

Reference: ChEMBL document CHEMBL1123456, “A novel class of conformationally restricted heterocyclic muscarinic agonists” (J Med Chem, 1986)
